According to ChEMBL document CHEMBL1124899 (J Med Chem, 1990):

What was measured:
Type in all cases: cell membranes, Membrane
D(1A) dopamine receptor = D(1A) dopamine receptor (Rattus norvegicus, UniProt P18901); assay: Compound was evaluated for the inhibition of [3H]-SCH- 23390 binding to Dopamine receptor D1 of rat striatal membranes
Procedure, shortened: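 Rat striatum homogenized in Tris-HCl pH 7.4, pellet washed twice at 20,000g and resuspended at 3.5 mg wet weight/mL in 50 mM Tris-HCl with 120 mM NaCl, 5 mM KCl, 2 mM CaCl2, 1 mM MgCl2. Triplicates, three separate days. IC50 by log-probit analysis.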

D(2) dopamine receptor [1] = target: T1, D(2) dopamine receptor (Rattus norvegicus, UniProt P61169); assay: Compound was evaluated for the inhibition of [3H]spiperone binding to dopamine receptor D2 of rat striatal membranes
T1 sequence (P61169 whole entry): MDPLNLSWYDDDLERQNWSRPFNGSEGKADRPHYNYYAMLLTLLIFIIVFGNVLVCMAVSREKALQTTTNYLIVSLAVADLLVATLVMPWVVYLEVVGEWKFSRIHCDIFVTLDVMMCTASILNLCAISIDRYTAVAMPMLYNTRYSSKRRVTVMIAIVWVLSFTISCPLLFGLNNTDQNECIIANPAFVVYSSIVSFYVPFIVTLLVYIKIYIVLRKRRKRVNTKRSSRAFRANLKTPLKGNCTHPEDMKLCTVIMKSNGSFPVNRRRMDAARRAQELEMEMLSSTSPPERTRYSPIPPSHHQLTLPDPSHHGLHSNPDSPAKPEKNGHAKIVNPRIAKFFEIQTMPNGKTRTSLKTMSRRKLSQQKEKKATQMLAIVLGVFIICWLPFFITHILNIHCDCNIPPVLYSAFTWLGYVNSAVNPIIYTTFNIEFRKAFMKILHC
Procedure, shortened: (§1)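 Rat striatal membranes were washed twice at 20,000g and suspended at 3.5 mg wet weight/mL in 50 mM Tris-HCl pH 7.4 with 120 mM NaCl, 5 mM KCl, 2 mM CaCl2, 1 mM MgCl2. Displacement of 0.1 nM [3H]spiperone (final) by 6-7 concentrations of test drug. Nonspecific binding defined with 1 μM (+)-butaclamol. Triplicates, repeated on three days. IC50 from log-probit plot.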

D(2) dopamine receptor [2] = target: T1, D(2) dopamine receptor; assay: Compound was evaluated for the inhibition of [3H]spiperone binding to Dopamine receptor D2 of rat striatal membranes; procedure, shortened: as §1

Chain of D(1A) dopamine receptor (P18901 whole entry): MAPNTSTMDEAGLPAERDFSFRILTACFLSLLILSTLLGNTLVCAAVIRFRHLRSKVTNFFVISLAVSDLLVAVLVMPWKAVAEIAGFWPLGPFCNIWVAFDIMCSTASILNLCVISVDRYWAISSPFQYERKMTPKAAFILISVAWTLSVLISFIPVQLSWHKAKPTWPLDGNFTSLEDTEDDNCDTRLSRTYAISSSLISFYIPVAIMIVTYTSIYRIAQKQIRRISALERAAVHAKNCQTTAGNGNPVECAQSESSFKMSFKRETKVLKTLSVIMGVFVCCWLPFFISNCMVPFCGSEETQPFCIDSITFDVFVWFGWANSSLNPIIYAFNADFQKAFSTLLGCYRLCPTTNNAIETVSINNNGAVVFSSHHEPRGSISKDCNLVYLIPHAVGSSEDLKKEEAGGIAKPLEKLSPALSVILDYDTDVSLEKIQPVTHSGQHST

Structure (SMILES) | IC50 (D(1A) dopamine receptor) [µM] | IC50 (D(2) dopamine receptor [1]) [µM] | IC50 (D(2) dopamine receptor [2]) [µM]
CCCN(CC)CCc1ccc(F)c(O)c1 | 11.1 | 1.97 | –
CCCN(CCc1ccccc1)CCc1ccc(O)c(F)c1 | 38 | 0.58 | –
CCCN(CCC)CCc1ccc(F)c(O)c1 | 11.4 | 0.95 | –
CCCN(CCc1ccccc1)CCc1ccc(F)c(O)c1 | 10.9 | 0.25 | –
CCN(CCc1ccccc1)CCc1ccc(F)c(O)c1 | 8 | – | –
NCCc1ccc(F)c(O)c1 | 6.15 | – | 4.64
